Calpain2 inh – inhibitors of pig calpain II, primary screen, biochemical, fluorogenic peptide substrate, 1536-well; purified calpain II, 30 min; hit rate 0.37% among 220,000; AID 1236, 2008; inhibition, % at 16 µM;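 active means inhibition above about 50%, limit read from the data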
FAS-TE inh – FAS thioesterase domain inhibitors, primary screen, biochemical, fluorescence intensity, uHTS | Fatty acid synthase (Homo sapiens), P49327 | recombinant FAS-TE, OMFH fluorogenic substrate, fluorescence endpoint | inhibition, % at 15 µM | hit rate 0.67% among 360,000;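 active means compounds whose normalised, plate-corrected inhibition of enzyme fluorescence in the single-dose primary screen is 50% or more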;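 further: 0% = DMSO with enzyme and 100% = substrate without enzyme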
Target sequence (P49327 whole entry, looked up, the tested form may be a part): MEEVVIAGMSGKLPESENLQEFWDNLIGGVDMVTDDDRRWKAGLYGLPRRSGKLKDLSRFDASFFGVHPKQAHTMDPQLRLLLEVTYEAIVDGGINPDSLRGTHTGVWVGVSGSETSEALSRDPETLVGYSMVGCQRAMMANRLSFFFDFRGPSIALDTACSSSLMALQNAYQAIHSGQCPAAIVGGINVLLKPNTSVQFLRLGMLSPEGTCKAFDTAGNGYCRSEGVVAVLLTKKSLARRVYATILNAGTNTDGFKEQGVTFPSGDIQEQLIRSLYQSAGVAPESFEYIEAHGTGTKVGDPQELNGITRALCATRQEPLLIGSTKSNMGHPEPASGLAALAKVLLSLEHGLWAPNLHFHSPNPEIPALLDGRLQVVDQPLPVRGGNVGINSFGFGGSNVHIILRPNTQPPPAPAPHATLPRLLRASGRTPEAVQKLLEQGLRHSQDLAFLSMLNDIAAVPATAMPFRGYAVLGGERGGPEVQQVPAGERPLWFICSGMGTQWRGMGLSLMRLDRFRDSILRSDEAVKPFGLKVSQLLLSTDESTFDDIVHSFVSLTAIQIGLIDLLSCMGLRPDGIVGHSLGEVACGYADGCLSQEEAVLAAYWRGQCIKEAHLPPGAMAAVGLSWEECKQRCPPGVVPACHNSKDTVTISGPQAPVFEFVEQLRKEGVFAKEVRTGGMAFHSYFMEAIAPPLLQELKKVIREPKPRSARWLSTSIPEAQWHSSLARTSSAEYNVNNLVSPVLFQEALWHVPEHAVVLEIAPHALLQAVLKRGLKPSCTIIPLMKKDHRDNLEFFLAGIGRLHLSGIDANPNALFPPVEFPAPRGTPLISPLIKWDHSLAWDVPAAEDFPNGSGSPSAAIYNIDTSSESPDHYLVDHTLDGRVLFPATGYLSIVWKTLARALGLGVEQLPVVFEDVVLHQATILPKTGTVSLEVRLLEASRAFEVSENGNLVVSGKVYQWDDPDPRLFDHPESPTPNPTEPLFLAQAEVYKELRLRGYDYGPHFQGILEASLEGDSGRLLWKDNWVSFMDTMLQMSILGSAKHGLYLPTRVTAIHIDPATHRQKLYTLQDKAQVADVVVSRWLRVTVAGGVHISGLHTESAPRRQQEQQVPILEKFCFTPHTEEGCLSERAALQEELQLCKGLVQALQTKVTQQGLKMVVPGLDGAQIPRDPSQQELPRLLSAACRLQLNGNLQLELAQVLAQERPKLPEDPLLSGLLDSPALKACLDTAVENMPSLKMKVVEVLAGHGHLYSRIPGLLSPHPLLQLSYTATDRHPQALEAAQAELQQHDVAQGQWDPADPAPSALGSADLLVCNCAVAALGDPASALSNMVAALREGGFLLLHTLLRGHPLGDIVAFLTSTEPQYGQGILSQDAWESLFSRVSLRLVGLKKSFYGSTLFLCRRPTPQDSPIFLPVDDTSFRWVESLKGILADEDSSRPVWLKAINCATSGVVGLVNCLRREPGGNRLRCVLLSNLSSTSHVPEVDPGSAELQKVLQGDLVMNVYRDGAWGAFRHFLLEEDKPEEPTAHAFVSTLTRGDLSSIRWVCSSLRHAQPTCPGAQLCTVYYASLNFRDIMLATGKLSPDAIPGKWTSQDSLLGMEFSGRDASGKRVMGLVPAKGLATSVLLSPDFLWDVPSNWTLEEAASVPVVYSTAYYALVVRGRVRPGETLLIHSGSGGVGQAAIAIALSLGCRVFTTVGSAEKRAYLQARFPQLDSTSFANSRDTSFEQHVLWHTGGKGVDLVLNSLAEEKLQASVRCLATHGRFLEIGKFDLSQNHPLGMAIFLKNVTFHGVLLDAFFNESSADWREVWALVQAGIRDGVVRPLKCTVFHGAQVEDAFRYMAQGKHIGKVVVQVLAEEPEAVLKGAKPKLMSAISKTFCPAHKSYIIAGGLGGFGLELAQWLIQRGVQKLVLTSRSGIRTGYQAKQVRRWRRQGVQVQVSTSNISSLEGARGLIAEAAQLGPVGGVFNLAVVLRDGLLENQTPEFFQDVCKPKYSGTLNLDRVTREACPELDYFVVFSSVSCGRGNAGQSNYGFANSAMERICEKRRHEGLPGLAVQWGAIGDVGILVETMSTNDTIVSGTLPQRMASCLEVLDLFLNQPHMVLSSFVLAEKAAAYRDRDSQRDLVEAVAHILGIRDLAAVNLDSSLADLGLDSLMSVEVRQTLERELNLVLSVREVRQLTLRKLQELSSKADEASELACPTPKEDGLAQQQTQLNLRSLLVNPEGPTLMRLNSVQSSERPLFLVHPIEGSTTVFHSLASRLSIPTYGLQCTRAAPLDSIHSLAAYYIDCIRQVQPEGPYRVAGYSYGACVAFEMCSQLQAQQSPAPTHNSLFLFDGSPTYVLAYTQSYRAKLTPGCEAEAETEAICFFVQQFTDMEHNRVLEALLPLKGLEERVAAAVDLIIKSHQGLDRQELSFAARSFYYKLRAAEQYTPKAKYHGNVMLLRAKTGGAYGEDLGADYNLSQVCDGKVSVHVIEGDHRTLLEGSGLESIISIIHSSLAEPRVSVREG
Runt-CBFb FRET – inhibitors of RUNX1 Runt–CBFb binding, primary screen, biochemical, FRET, Cerulean-Runt, Venus-CBFb, uHTS | Cerulean-Runt/Venus-CBFb FRET ratio 530/480, 1 h | inhibition, % at 20 µM | hit rate 0.46% among 220,000 | AID 1496, 2009;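 active means inhibition over about 50% at 20 µM in the single-dose screen, limit read from the data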;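 further: 0% = DMSO wells and 100% = excess unlabeled CBFb competitor control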
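test system = Cerulean-Runt domain fusion protein, energy donor | probe or stimulus = Venus-CBFb binding partner, 100 nM | incubation = two 1 h room-temperature incubations shielded from light | detection = fluorescence energy transfer, 422 nm excitation, 530/480 nm emission | measure = loss of energy transfer signal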
Runt-SMMHC FRET – inhibitors of RUNX1 Runt–CBFb-SMMHC binding, primary screen, biochemical, FRET, Cerulean-Runt, Venus-CBFb-SMMHC, uHTS | Cerulean-Runt/Venus-CBFb-SMMHC FRET ratio 530/480, 1 h | inhibition, % at 20 µM | hit rate 0.74% among 220,000 | AID 1434, 2008;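 active means mean inhibition across duplicate retests at 20 µM reaching about 50%, limit read from the data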;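 further: 0% = DMSO wells and 100% = wells with excess untagged CBFb-SMMHC; inhibitors lower the FRET ratio by blocking Runt binding to CBFb-SMMHC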
RanGTP-Imp inh – inhibitors of RanGTP-importin-beta interaction, primary screen, biochemical, FRET, CFP-Ran, YFP-importin-beta, homogeneous | Ran GTPase (GTP-bound) - importin-beta complex | hit rate 1.1% among 300,000 | cell-free CFP-Ran/YFP-importin-beta FRET ratio | inhibition, % (concentration not given with the values);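 active means more than half of the replicate wells show a fall in the fluorescence ratio signal beyond about 16%, limit read from the data, passing the limit was not always enough; inconclusive means exactly half of the replicate wells pass the set limit; inactive means fewer than half of replicates pass the limit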;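 further: 0% = DMSO wells and 100% = Ran loaded with GDP instead of GTP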
Numbers without * were called inactive; i = inactive; ? = inconclusive; / = no result given; + = active, no number. Most compounds without a hit are left out; they make up all but 2.1% or so of the library.

SMILES	Calpain2 inh	FAS-TE inh	Runt-CBFb FRET	Runt-SMMHC FRET	RanGTP-Imp inh
CSc1ccccc1NC(=O)c1cc2c(=O)n3ccccc3nc2s1	/	-6	/	/	71*
COc1cc(/C=N/OCC(=O)NC2CCCCC2C)ccc1OCc1ccc(Cl)cc1 (stereo unspecified)	30	34	-4	-2	?
CC(=O)NC12CC3CC(C1)CC(C(=O)N(C)CC(=O)Nc1cccc(F)c1)(C3)C2	/	-9	/	/	/
CC1Cc2ccccc2N1C(=O)C1CCCN(S(=O)(=O)c2cccc3nsnc23)C1 (stereo unspecified)	55*	14	0	2	2
COc1ccccc1C1CN(c2ccccc2)N=C1c1cccs1 (stereo unspecified)	-90	25	46	59*	3
COc1ccccc1C(=O)NCC(=O)OCC(=O)c1cccc2ccccc12	/	10	/	/	?
CN1CCc2c(sc(NC(=O)C3COc4ccccc4O3)c2C(N)=O)C1 (stereo unspecified)	/	-5	/	/	182*
CC(=O)N1CC(C)Oc2ccc(S(=O)(=O)NC(CC(=O)O)c3ccccc3)cc21 (stereo unspecified)	/	-7	/	/	6
CCNS(=O)(=O)c1ccc(CCC(=O)NCc2ccccc2)cc1	-21	-6	-1	-4	2
NS(=O)(=O)c1ccc(NC(=S)NCc2ccc(Cl)cc2)cc1	56*	6	49	38	2
NC(=O)c1sc2nc(-c3ccccc3)ccc2c1N	/	-2	/	/	5
COCCCn1c(=N)c(C(N)=S)cc2c(=O)n3cccc(C)c3nc21	/	-6	/	/	+
O=c1oc2cc(O)ccc2cc1-c1nc2c(s1)CCc1ccccc1-2	-243	-135	4	83*	/
COc1ccc(S(=O)(=O)Cc2ccc(C(=O)NCc3ccco3)o2)cc1	-10	-1	2	0	7
N=c1c(C(=O)NCc2ccc3c(c2)OCO3)cc2c(=O)n3ccccc3nc2n1Cc1cccnc1	-35	-3	95*	144*	63*
COC(=O)Cc1[nH]nc2c1C(c1c[nH]c3ccccc13)C(C#N)=C(N)O2 (stereo unspecified)	1	-5	12	2	45*
N#CC(c1ccncc1)(c1ncc(C(F)(F)F)cc1Cl)N1CCOCC1 (stereo unspecified)	69*	18	-2	-10	1
CCc1cc(=O)oc2c(CN3CCCC3)c(O)c(Cl)cc12	/	-6	99*	146*	?
Cc1cccc(CN2[C@@H](CC(C)C)COCCS2(=O)=O)c1	/	3	/	/	?
CN1Cc2sc(N)c(C#N)c2CC1(C)C	-78	-29	89*	82*	117*
O=S(=O)(CC=CCS(=O)(=O)c1ccccc1)c1ccccc1	/	-6	/	/	/
COc1ccc(NC(=O)c2noc(C(C)C)c2[N+](=O)[O-])cc1	53*	-5	-1	3	-2
C=CCNC(=O)C(C#N)c1nc2ccccc2nc1N1CCCCCC1 (stereo unspecified)	-496	4	35	65*	74*
O=[N+]([O-])c1cccc(-c2cn3ccccc3n2)c1	-31	9	0	-1	2
CC(=O)N1CCc2c(sc(NC(=O)CS(=O)(=O)c3ccc(F)cc3)c2C(N)=O)C1	/	-9	/	/	21*
SMILES	Calpain2 inh	FAS-TE inh	Runt-CBFb FRET	Runt-SMMHC FRET	RanGTP-Imp inh
Cc1nc(Nc2ncc3c(n2)CC(C)(C)CC3=O)nc2ccccc12	/	-5	/	/	/
Clc1ccc2nc(N3CCNCC3)nc(-c3ccccc3)c2c1	/	-50	39	89*	4
O=C(/C=C/c1cccc([N+](=O)[O-])c1)N1CCOCC1	-4	-8	3	-8	4
NC(=O)CC(NC(=O)Cc1ccc(Br)cc1)c1ccc(N2CCc3ccccc3C2)c([N+](=O)[O-])c1 (stereo unspecified)	/	20	/	/	2
COc1ccccc1-c1nnc(SCC(=O)NC2CCCCC2)n1C	/	-5	/	/	-1
CCCN1CCN(CCCNC(=O)c2ccc(CS(=O)c3ccccc3C)o2)CC1 (stereo unspecified)	/	-8	/	/	2
CCN(CC(=O)Nc1c(F)cccc1F)C(=O)c1ccc2ncsc2c1	/	-7	/	/	/
Cc1cccn2c(=O)c3cc(C(=O)NC4CCS(=O)(=O)C4)sc3nc12 (stereo unspecified)	-416	-4	6	9	5
CCn1c(=O)cc(SCC(=O)Nc2ccc(Cl)cc2)c2ccccc21	30	13	4	2	64*
CN(C)CCCNC(=S)NCCNc1nc2cc3c(cc2cc1C#N)OCO3	-412	-10	84*	113*	72*
COC(=O)C1=C(C)NC2=C(C(=O)C(C(=O)OC)C(c3ccc(OC)cc3)C2)C1c1ccccn1 (stereo unspecified)	-255	0	35	70*	12
COc1ccccc1COC(=O)c1ccc(S(=O)(=O)N2CCOCC2)cc1	/	23	/	/	/
CCOCCCNC(=O)CCn1nc(-c2ccc(Cl)cc2)ccc1=O	/	-7	/	/	2
Cc1ccc2nc3c(cc(C(N)=S)c(=N)n3CCCOC(C)C)c(=O)n2c1	-117	-17	11	41	188*
O=C(C1CC1)N1CCc2cc(Br)cc(S(=O)(=O)NC3CCCCC3)c21	53*	15	2	0	-1
CC1(C)Cc2c(sc3ncn(N)c(=N)c23)CO1	-38	-12	0	4	0
S=c1nc(-c2sccc2OCc2ccc(Cl)cc2Cl)[nH][nH]1	93*	2	36	37	5
c1ccn2cc(-c3ccc4c(c3)OCO4)cc2c1	-60	2	59*	92*	-2
Cn1nc(C(=O)Nc2cccc(S(=O)(=O)N3CCCCC3)c2)c2ccccc2c1=O	/	31	/	/	/
COc1ccc([C@H]2CC(=O)C=C(c3c(C)cc(C)cc3C)C2)cc1	/	22	/	/	/
CC1CCN(C(=O)c2[nH]cnc2C(=O)NC2CCN(C(=O)OC(C)(C)C)CC2)CC1	/	-5	/	/	/
CC(C)Cn1nc(NC(=O)C2CCCO2)c2cc3ccccc3nc21 (stereo unspecified)	/	1	21	39	27*
COC(=O)c1c(C(=O)OC)c(-c2ccc(F)cc2)n2c1CS(=O)(=O)C2	/	-8	/	/	4
Cn1cc(/C=C/C(=O)c2ccccc2)c2ccccc21	35	8	0	5	36*
CCOc1cc(CN2CCC(CO)(Cc3cccc(C(F)(F)F)c3)CC2)ccc1OC	12	0	-3	-1	0

Assay outcomes deposited in PubChem by several laboratories.
